# ChEMBL document CHEMBL4145652, “Chemoenzymatic Synthesis and Pharmacological Characterization of Functionalized Aspartate Analogues As Novel Excitatory Amino Acid Transporter Inhibitors” (J Med Chem, 2018)
# The source made the active and inactive calls. No cut-off for these calls is given here.
# Tests used:
# Type in all cases: cell-based
# [1] = molecular target: T1, Excitatory amino acid transporter 1 (Homo sapiens, UniProt P43003); assay: Inhibition of human EAAT1 expressed in HEK293 cells assessed as reduction in [3H]-D-Asp uptake incubated for 4 mins by scintillation counting method
# T1 sequence (P43003 whole entry): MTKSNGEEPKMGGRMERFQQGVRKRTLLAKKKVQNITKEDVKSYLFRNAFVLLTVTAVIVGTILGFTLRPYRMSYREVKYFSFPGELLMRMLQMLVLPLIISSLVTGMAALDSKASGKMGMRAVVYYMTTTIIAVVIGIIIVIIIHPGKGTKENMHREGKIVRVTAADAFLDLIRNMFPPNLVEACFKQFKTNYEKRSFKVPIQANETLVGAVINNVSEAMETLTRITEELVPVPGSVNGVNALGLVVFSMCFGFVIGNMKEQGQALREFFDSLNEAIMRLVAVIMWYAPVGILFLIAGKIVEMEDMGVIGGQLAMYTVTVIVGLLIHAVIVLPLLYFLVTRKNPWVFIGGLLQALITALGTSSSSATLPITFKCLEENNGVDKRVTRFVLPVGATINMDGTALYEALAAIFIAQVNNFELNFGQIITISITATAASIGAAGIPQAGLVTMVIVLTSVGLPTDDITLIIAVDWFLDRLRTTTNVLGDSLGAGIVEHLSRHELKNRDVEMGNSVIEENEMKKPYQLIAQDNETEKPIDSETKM
# Procedure, shortened: (§1)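 HEK293 cells stably expressing human EAAT1, EAAT2 or EAAT3 were plated 16–24 h before the assay. Cells were washed and incubated with 100 nM [3H]-D-Asp plus graded compound concentrations in HBSS/20 mM HEPES/CaCl2/MgCl2, pH 7.4, for 4 min at 37 °C. Uptake was in the linear range at this time. Cells were washed ice-cold and counted by scintillation. IC50 came from a Hill-equation fit. Three or four independent assays in duplicate.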
# [2] = molecular target: T2, Excitatory amino acid transporter 2 (Homo sapiens, UniProt P43004); assay: Inhibition of human EAAT2 expressed in HEK293 cells assessed as reduction in [3H]-D-Asp uptake incubated for 4 mins by scintillation counting method; details: read-out: IC50
# T2 sequence (P43004 whole entry): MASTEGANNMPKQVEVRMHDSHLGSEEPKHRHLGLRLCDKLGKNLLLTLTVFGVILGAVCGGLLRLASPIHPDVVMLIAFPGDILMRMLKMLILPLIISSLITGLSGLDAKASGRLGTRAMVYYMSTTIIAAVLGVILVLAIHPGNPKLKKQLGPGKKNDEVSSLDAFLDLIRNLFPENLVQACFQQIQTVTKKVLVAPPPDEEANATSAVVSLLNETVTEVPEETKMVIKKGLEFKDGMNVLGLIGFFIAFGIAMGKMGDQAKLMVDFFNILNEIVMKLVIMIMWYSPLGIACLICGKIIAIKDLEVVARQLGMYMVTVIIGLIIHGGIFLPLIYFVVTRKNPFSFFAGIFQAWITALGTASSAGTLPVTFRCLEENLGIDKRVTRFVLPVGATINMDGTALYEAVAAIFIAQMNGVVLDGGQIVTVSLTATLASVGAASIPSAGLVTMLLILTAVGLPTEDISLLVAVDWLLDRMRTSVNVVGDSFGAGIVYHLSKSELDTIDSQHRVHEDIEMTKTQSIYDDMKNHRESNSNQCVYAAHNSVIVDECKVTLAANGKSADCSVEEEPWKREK
# Procedure, shortened: as §1, with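 “time. Nonspecific uptake was defined with 3 mM L-Glu.” for “time.”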
# [3] = molecular target: T3, Excitatory amino acid transporter 3 (Homo sapiens, UniProt P43005); assay: Inhibition of human EAAT3 expressed in HEK293 cells assessed as reduction in [3H]-D-Asp uptake incubated for 4 mins by scintillation counting method; procedure, shortened: as §1
# T3 sequence (P43005 whole entry): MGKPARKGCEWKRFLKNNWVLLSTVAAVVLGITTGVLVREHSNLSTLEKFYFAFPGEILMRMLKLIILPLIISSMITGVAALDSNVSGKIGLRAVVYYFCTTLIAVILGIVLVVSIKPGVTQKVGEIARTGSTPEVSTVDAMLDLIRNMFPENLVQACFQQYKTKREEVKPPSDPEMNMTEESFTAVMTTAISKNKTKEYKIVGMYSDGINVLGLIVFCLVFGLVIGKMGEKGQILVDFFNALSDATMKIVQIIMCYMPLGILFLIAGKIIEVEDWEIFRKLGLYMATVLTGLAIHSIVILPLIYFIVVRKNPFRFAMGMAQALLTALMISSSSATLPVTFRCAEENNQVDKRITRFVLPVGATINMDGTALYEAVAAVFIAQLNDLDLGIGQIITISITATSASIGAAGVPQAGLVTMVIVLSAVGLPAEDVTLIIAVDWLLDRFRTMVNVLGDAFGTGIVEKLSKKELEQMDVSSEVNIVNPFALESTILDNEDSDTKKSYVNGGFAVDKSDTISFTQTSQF
# [4] = molecular target: T4, Excitatory amino acid transporter 4 (Rattus norvegicus, UniProt O35921); assay: Inhibition of rat EAAT4 expressed in tsA201 cells assessed as reduction in [3H]-D-Asp uptake incubated for 4 mins by scintillation counting method; details: read-out: IC50
# T4 sequence (O35921 whole entry): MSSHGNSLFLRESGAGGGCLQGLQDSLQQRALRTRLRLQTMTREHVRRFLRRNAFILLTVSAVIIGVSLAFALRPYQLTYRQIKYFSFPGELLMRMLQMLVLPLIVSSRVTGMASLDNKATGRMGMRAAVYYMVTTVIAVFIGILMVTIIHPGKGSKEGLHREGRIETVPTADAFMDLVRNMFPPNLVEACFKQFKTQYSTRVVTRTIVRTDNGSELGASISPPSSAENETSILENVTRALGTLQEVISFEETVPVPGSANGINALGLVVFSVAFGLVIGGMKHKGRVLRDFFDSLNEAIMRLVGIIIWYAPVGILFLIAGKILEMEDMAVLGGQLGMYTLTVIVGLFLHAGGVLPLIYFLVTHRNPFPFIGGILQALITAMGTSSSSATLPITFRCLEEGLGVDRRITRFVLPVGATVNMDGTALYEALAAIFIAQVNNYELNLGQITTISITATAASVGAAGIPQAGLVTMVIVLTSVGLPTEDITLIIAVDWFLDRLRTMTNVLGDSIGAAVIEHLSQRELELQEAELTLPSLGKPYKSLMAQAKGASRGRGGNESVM
# Procedure, shortened: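 Rat EAAT4 stably expressed in tsA201 cells, induced with 1 μg/mL tetracycline during overnight plating. [3H]-D-Asp (100 nM) uptake with graded compound concentrations ran for 4 min at 37 °C in HEPES-buffered HBSS, pH 7.4. Uptake was linear at this time. Nonspecific uptake was defined by 3 mM L-Glu. Read-out by scintillation counting. IC50 came from a Hill-equation fit. Three or four independent assays in duplicate.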
# [5] = molecular target: T1, Excitatory amino acid transporter 1; assay: Potency index, ratio of IC50 for DL-TBOA to IC50 for test compound for inhibition of human EAAT1 expressed in HEK293 cells assessed as reduction in [3H]-D-Asp uptake incubated for 4 mins by scintillation counting method
# Procedure, shortened: (§2)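 Stable HEK293 lines expressing human transporter, plated on poly-D-lysine 16–24 h before assay. Washed cells were given HBSS/20 mM HEPES/1 mM CaCl2/1 mM MgCl2, pH 7.4, with 100 nM [3H]-D-Asp plus graded inhibitor for 4 min at 37 °C. Nonspecific uptake was taken with 3 mM L-Glu. IC50 came from a Hill fit; index = DL-TBOA IC50 ÷ test IC50. Three or four independent runs in duplicate.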
# [6] = molecular target: T2, Excitatory amino acid transporter 2; assay: Potency index, ratio of IC50 for DL-TBOA to IC50 for test compound for inhibition of human EAAT2 expressed in HEK293 cells assessed as reduction in [3H]-D-Asp uptake incubated for 4 mins by scintillation counting method; procedure, shortened: as §2
# [7] = molecular target: T5, Excitatory amino acid transporter 3 (Homo sapiens) (UniProt P43005); assay: Potency index, ratio of IC50 for DL-TBOA to IC50 for test compound for inhibition of human EAAT3 expressed in HEK293 cells assessed as reduction in [3H]-D-Asp uptake incubated for 4 mins by scintillation counting method; procedure, shortened: as §2
# T5 sequence (whole entry): T3 sequence (P43005 whole entry)
# [8] = molecular target: T6, Excitatory amino acid transporter 4 (Rattus norvegicus) (UniProt O35921); assay: Potency index, ratio of IC50 for DL-TBOA to IC50 for test compound for inhibition of rat EAAT4 expressed in tsA201 cells assessed as reduction in [3H]-D-Asp uptake incubated for 4 mins by scintillation counting method
# T6 sequence (whole entry): T4 sequence (O35921 whole entry)
# Procedure, shortened: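 Stable rat EAAT4 tsA201 line induced with 1 µg/mL tetracycline on plating, 16–24 h before assay. Uptake used 100 nM [3H]-D-Asp with graded inhibitor in HEPES-buffered HBSS, pH 7.4, for 4 min at 37 °C. 3 mM L-Glu defined nonspecific uptake. Scintillation counts were Hill-fitted for IC50; index = DL-TBOA IC50 ÷ test IC50. Three or four independent runs in duplicate.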
# [9] = molecular target: T1, Excitatory amino acid transporter 1; assay: Potency index, ratio of IC50 for WAY-213613 to IC50 for test compound for inhibition of human EAAT1 expressed in HEK293 cells assessed as reduction in [3H]-D-Asp uptake incubated for 4 mins by scintillation counting method
# [10] = molecular target: T2, Excitatory amino acid transporter 2; assay: Potency index, ratio of IC50 for WAY-213613 to IC50 for test compound for inhibition of human EAAT2 expressed in HEK293 cells assessed as reduction in [3H]-D-Asp uptake incubated for 4 mins by scintillation counting method
# [11] = molecular target: T5, Excitatory amino acid transporter 3 (Homo sapiens); assay: Potency index, ratio of IC50 for WAY-213613 to IC50 for test compound for inhibition of human EAAT3 expressed in HEK293 cells assessed as reduction in [3H]-D-Asp uptake incubated for 4 mins by scintillation counting method
# [12] = molecular target: T6, Excitatory amino acid transporter 4 (Rattus norvegicus); assay: Potency index, ratio of IC50 for WAY-213613 to IC50 for test compound for inhibition of rat EAAT4 expressed in tsA201 cells assessed as reduction in [3H]-D-Asp uptake incubated for 4 mins by scintillation counting method
# [13] = molecular target: T1, Excitatory amino acid transporter 1; assay: Potency index, ratio of IC50 for NBI59159 to IC50 for test compound for inhibition of human EAAT1 expressed in HEK293 cells assessed as reduction in [3H]-D-Asp uptake incubated for 4 mins by scintillation counting method
# [14] = molecular target: T2, Excitatory amino acid transporter 2; assay: Potency index, ratio of IC50 for NBI59159 to IC50 for test compound for inhibition of human EAAT2 expressed in HEK293 cells assessed as reduction in [3H]-D-Asp uptake incubated for 4 mins by scintillation counting method
# [15] = molecular target: T5, Excitatory amino acid transporter 3 (Homo sapiens); assay: Potency index, ratio of IC50 for NBI59159 to IC50 for test compound for inhibition of human EAAT3 expressed in HEK293 cells assessed as reduction in [3H]-D-Asp uptake incubated for 4 mins by scintillation counting method
# [16] = molecular target: T1, Excitatory amino acid transporter 1; assay: Substrate activity at human EAAT1 expressed in HEK293 cells assessed as increase in fluorescence level at 300 uM incubated for 30 mins by fluorescence-based FLIPR membrane potential blue assay
# Procedure, shortened: (§3)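 Human EAAT1-, EAAT2- or EAAT3-HEK293 cells were loaded with FMP dye (0.5 mg/mL) in Na+-containing HEPES buffer, pH 7.4, for 30 min at 37 °C. Test compound was then added alone to an assay concentration of 300 μM. Fluorescence (ex 525/em 565 nm) was recorded before addition and up to 90 s after. Three independent experiments in triplicate.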
# [17] = molecular target: T2, Excitatory amino acid transporter 2; assay: Substrate activity at human EAAT2 expressed in HEK293 cells assessed as increase in fluorescence level at 300 uM incubated for 30 mins by fluorescence-based FLIPR membrane potential blue assay; procedure, shortened: as §3
# [18] = molecular target: T5, Excitatory amino acid transporter 3 (Homo sapiens); assay: Substrate activity at human EAAT3 expressed in HEK293 cells assessed as increase in fluorescence level at 300 uM incubated for 30 mins by fluorescence-based FLIPR membrane potential blue assay; procedure, shortened: as §3
# [19] = molecular target: T1, Excitatory amino acid transporter 1; assay: Inhibition of human EAAT1 expressed in HEK293 cells assessed as reduction in EC80 L-glutamate-induced response at 300 uM pre-incubated before L-glutamate addition by fluorescence-based FLIPR membrane potential blue assay
# Procedure, shortened: (§4)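 Stably transfected HEK293 cells expressing human EAAT1, EAAT2 or EAAT3, plated the day before on poly-D-lysine-coated plates. Cells were loaded with FMP dye (0.5 mg/mL) in NaCl/KCl/HEPES/glucose buffer, pH 7.4, for 30 min at 37 °C, with test compound at 300 μM present. L-Glu at its EC80 for each transporter was then added. Emission at 565 nm (excitation 525 nm) was read up to 90 s. Three independent experiments in triplicate.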
# [20] = molecular target: T2, Excitatory amino acid transporter 2; assay: Inhibition of human EAAT2 expressed in HEK293 cells assessed as reduction in EC80 L-glutamate-induced response at 300 uM pre-incubated before L-glutamate addition by fluorescence-based FLIPR membrane potential blue assay; procedure, shortened: as §4
# [21] = molecular target: T5, Excitatory amino acid transporter 3 (Homo sapiens); assay: Inhibition of human EAAT3 expressed in HEK293 cells assessed as reduction in EC80 L-glutamate-induced response at 300 uM pre-incubated before L-glutamate addition by fluorescence-based FLIPR membrane potential blue assay; procedure, shortened: as §4
# [22] = molecular target: T2, Excitatory amino acid transporter 2; assay: Inhibition of human EAAT2 expressed in HEK293 cells assessed as reduction in EC80 L-glutamate-induced response at 300 uM co-applied with L-glutamate addition by fluorescence-based FLIPR membrane potential blue assay
Compound,IC50 [1] [nM],IC50 [2] [nM],IC50 [3] [nM],IC50 [4] [nM],Ratio IC50 [5],Ratio IC50 [6],Ratio IC50 [7],Ratio IC50 [8],also measured
N[C@H](C(=O)O)[C@H](OCc1ccccc1)C(=O)Nc1ccc(Oc2cc(F)c(F)cc2Br)cc1,11,36,94,140,190,53,40,16,Ratio IC50 [9]: 78; Ratio IC50 [10]: 2; Ratio IC50 [11]: 20; Ratio IC50 [12]: 11
N[C@H](C(=O)O)[C@H](OCc1ccccc1)C(=O)Nc1ccc2c(c1)Cc1ccccc1-2,12,47,55,80,180,40,69,29,Ratio IC50 [13]: 83; Ratio IC50 [14]: 30; Ratio IC50 [15]: 1.6
N[C@H](C(=O)O)[C@H](OCc1cccs1)C(=O)O,1200,770,1200,3300,–,–,–,–,Activity [16]: inactive; Activity [17]: inactive; Activity [18]: inactive; inhibition [19]: Active; inhibition [20]: Active; inhibition [21]: Active; inhibition [22]: Active
